Assay outcomes from PubChem.
Cneo AK release: causes C. neoformans cell lysis. adenylate kinase release luminescence, 4 h; normalised: neutral wells 0, clomiphene wells 100. lysis activity, % at 15 µM. actives 0.2% (n = 360,000);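 active = mean lysis activity across replicates of at least 80%, whatever share of replicates individually reach that level; inactive = mean lysis activity below 80%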
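Material: C. neoformans cells; Schedule: 4 h static compound exposure, 37 °C, read 1 h post-reagent; Measured by: adenylate kinase release luminescence; Read-out: signal increase indicating cell lysis; Controls: Clomiphene as positive lysis control.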
HIV Env fusion: HIV envelope-mediated fusion inhibition; actives 1.1% (n = 360,000); inhibition, % at 12.3 µM; HeLa-JRFL Env/CEM21 cell fusion, luciferase;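 active = mean replicate inhibition score of at least 50 and every replicate individually at or above 50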
CFTR F508del cor: CFTR F508del correction in bronchial cells | CFBE cells, YFP halide quenching; stimulated with forskolin plus potentiator P3; % fluorescence drop versus neutral controls | activity (quench increase), % at 7.58 µM | actives 0.36% (n = 350,000) | AID 720511;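 active = mean added fluorescence quench of at least 8% versus neutral control, with both replicates also reaching 8%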;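 also: cells transiently co-express mutant CFTR-F508del with the halide-sensitive YFP; corrector assay measuring rescue of mutant channel to the surface after 24 h compound exposure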
miR-122 sensor: inhibitors of miR-122 in Huh7 cells. Huh7 miR-122 Renilla luciferase sensor, 48 h; neutral wells = 0, positive control = 100. activation (reporter increase), % at 12.5 µM. actives 0.3% (n = 340,000);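 active = mean replicate activation score at least 90 and every replicate individually at or above 90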;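 also: higher luciferase means less miR-122 activity so hits act as miR-122 inhibitors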
Ecoli rRNA inh: selective bacterial rRNA inhibition in E. coli | E. coli WT GFP vs humanized-ribosome RFP mutants, fluorescence, 24 h; hits give low values; DMSO median 0, no signal -100 | GFP signal change (wild-type ribosome), % (no concentration beside the values) | actives 1.6% (n = 350,000);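 active = significant combined selectivity score with lowered wild-type GFP, culture density cut under 30%, mutant RFP and density less affected; inactive = any of these conditions unmet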
INS-1E GSIS act: primary screen for activators of insulin secretion dependent on glucose, INS-1E cells, GLuc reporter luminescence. activation, % at 16.6 µM. INS-1E GLuc reporter insulin secretion, 2-3 h. actives 0.61% (n = 370,000). AID 743287;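 active = lowest replicate activation of at least 40%, so every replicate reaches that level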
Of the large screens only hits and unclear results are named; the others gave an inactive call; [ ] = another dose, or the depositor's remark. The list is not random: actives were taken first. Their share in the collection is about 3.1%.

Fc1cccc(CCN2C(=S)NC[C@@H]2CC2CCCCC2)c1	Ecoli rRNA inh -23.0
CC(C)Cc1cc(C(=O)O)c2ccccc2n1	none (no result: Cneo AK release, HIV Env fusion, CFTR F508del cor, Ecoli rRNA inh)
Cc1cccc(NC(=O)c2ccccc2NC(=O)C2CCCCC2)c1C	CFTR F508del cor 8.1 (no result: HIV Env fusion)
Cc1ccc(CNC(=O)CCCCCNc2nc(=S)[nH]c3ccccc23)cc1	none (no result: Cneo AK release, miR-122 sensor)
O=C(CCCl)Nc1nc2c(s1)CCc1ccccc1-2	CFTR F508del cor 8.8 (no result: Cneo AK release, miR-122 sensor)
CCC(=O)Nc1ccc2c(c1)C(=O)N(C)C[C@@H](OC)[C@H](C)CN(C(=O)c1ccc(F)cc1)[C@@H](C)CO2	none
CC(C)NC(=O)N1C[C@@H]2[C@H](c3ccccc31)[C@@H](CO)N2C(=O)Nc1cccc(F)c1	none (no result: HIV Env fusion)
COc1ccccc1NC(=O)c1c(C)nn(-c2ccccc2)c1Cl	Ecoli rRNA inh -36
CC(C)c1cn(CC[C@H]2CC[C@@H](NC(=O)C3CCC3)[C@H](CO)O2)nn1	none (no result: miR-122 sensor)
COc1ccc(NCC(=O)n2c(C)c(C)c3ccccc32)cc1	CFTR F508del cor 9.4
Cc1ccc(/C=C2\SC(=S)N(NS(=O)(=O)c3ccc(C)cc3)C2=O)cc1	Cneo AK release 121
O=C(Cc1ccccn1)NCC[C@@H]1CC[C@H](NC(=O)c2ccccc2F)[C@@H](CO)O1	none (no result: miR-122 sensor)
CC(=O)c1ccc(NC(=O)c2ccc(C)c(Br)c2)cc1	none (no result: Cneo AK release, miR-122 sensor)
O=C(Nc1ccc(S(=O)(=O)Nc2ccccc2)cc1)C1CC1	none
CCc1nnc(NC(=S)Nc2ccccc2)s1	none (no result: Cneo AK release, CFTR F508del cor, miR-122 sensor)
CC(C)NC(=O)N(Cc1ccc(Cl)cc1)Cc1cccs1	Ecoli rRNA inh -24.1 (no result: Cneo AK release, miR-122 sensor)
CCN(CC)c1ccc(/C=N/NC(=O)c2ccco2)cc1	none (no result: Cneo AK release, CFTR F508del cor, Ecoli rRNA inh)
Cc1cc(S(=O)(=O)Nc2ccc3cn[nH]c3c2)c(C)cc1Cl	miR-122 sensor 144
COc1ccc(CN(C)C[C@H]2Oc3c(NS(=O)(=O)c4ccc(C)cc4)cccc3C(=O)N([C@H](C)CO)C[C@@H]2C)cc1	none (no result: HIV Env fusion)
CCCNC(=O)C[C@@H]1C[C@H]2c3cc(NC(=O)Cc4ccncc4)ccc3O[C@H]2[C@H](CO)O1	HIV Env fusion 98[16.7 µM]
Cc1cc(C)n(-c2nc(NCCCN(C)C)c3c4c(sc3n2)CCCC4)n1	none (no result: Ecoli rRNA inh)
NS(=O)(=O)c1ccc(NC(=O)CCCC(=O)O)cc1	none (no result: Cneo AK release, miR-122 sensor)
Cc1ccc(-n2c(CCC(=O)O)ccc2-c2cccs2)cc1	Ecoli rRNA inh -28 (no result: HIV Env fusion)
Cc1nc(CN2CCN(C(=O)NC3(c4ccccc4)CC3)CC2)cs1	none (no result: HIV Env fusion, CFTR F508del cor, Ecoli rRNA inh)
COc1ccc(OC)c(N(CC(=O)NN=C2CCN(C)CC2)S(=O)(=O)c2ccccc2)c1	INS-1E GSIS act 93 (no result: miR-122 sensor)
CCCn1c(NC(=O)c2cccc(S(=O)(=O)N3CCCC3)c2)nc2ccccc21	HIV Env fusion 132 (no result: CFTR F508del cor, Ecoli rRNA inh, INS-1E GSIS act)
CN(C)CCCn1c(=O)n(C2CCCCC2)c(=O)c2c3c(sc21)CCCCC3	Cneo AK release 88
CCOc1ccc(NC(=O)CN(c2ccc([N+](=O)[O-])cc2)S(=O)(=O)c2ccccc2)cc1	CFTR F508del cor 14.9 (no result: Cneo AK release, miR-122 sensor)
COCCn1c(C)cc(C(=O)COC(=O)c2cc3c(s2)CCC3)c1C	miR-122 sensor 315 (no result: CFTR F508del cor, Ecoli rRNA inh)
O=c1c2ccccc2nc(COc2ccccc2)n1/N=C/c1ccc(O)cc1O	Ecoli rRNA inh -30.6 (no result: Cneo AK release, miR-122 sensor)
COc1ccc(NC(=O)N(C)C[C@@H]2Oc3c(NC(=O)c4cnccn4)cccc3C(=O)N([C@@H](C)CO)C[C@H]2C)cc1	none (no result: HIV Env fusion)
C[C@@H]1CCCCO[C@@H](CN(C)S(C)(=O)=O)[C@H](C)CN([C@@H](C)CO)C(=O)c2cc(NC(=O)C3CCCCC3)ccc2O1	none
COC(=O)Cn1c(Cc2ccccc2)nc2ccccc21	none
O=C1/C(=C\c2ccc(Cl)c(Cl)c2)CN(C(=O)CCN2CCOCC2)C/C1=C/c1ccc(Cl)c(Cl)c1	INS-1E GSIS act 136 (no result: Cneo AK release, HIV Env fusion)
COc1ccc(C(=O)CSC2=C(C#N)C3(CCCCC3)C(C#N)=C(N)N2)cc1	HIV Env fusion 76 (no result: CFTR F508del cor, Ecoli rRNA inh)
O=C(CC1C(=O)NCCN1C(=O)Nc1ccccc1)Nc1cc(Cl)ccc1Cl (centres undefined)	Ecoli rRNA inh -25
COc1ccc2cc(CN(CC3CCCO3)C(=S)Nc3ccccc3)c(=O)[nH]c2c1 (centres undefined)	CFTR F508del cor 10 (no result: Cneo AK release, miR-122 sensor)
Cc1n[nH]c(C)c1S(=O)(=O)N1CCC(C(=O)N2CCn3c2nc2ccccc23)CC1	Ecoli rRNA inh -23 (no result: HIV Env fusion)
C/C=C/c1ccc([C@@H]2[C@H](CN(C)S(=O)(=O)c3ccccc3)N[C@@H]2CO)cc1	none (no result: HIV Env fusion)
CCOC(=O)N1CCN(c2ncnc3c2[nH]c2ccc(F)cc23)CC1	HIV Env fusion 63.9 (no result: CFTR F508del cor, Ecoli rRNA inh, INS-1E GSIS act)
C/C=C/c1ccc2c(c1)O[C@H](CN(C)C(=O)Nc1ccc(C(F)(F)F)cc1)[C@H](C)CN([C@@H](C)CO)S2(=O)=O	none
Clc1ccc(N(CC2CO2)CC2CO2)cc1 (centres undefined)	CFTR F508del cor 8.1 (no result: Cneo AK release, miR-122 sensor, INS-1E GSIS act)
CC1CN(c2ncc(/C=N/NC(=O)c3ccccc3O)s2)CC(C)O1 (centres undefined)	Ecoli rRNA inh -31
COc1c2ccoc2nc2c(OC)cccc12	Ecoli rRNA inh -22 (no result: HIV Env fusion)
Cc1nc(CN2CCN(S(=O)(=O)c3c(Cl)cc(Br)cc3Cl)CC2)cs1	INS-1E GSIS act 68.5 (no result: Cneo AK release, miR-122 sensor)
Cc1ccccc1-c1ccccc1[C@H]1[C@@H](CO)N(C(=O)c2cccc(F)c2)[C@H]1C#N	none (no result: Cneo AK release, HIV Env fusion, miR-122 sensor)
COC(=O)[C@H](Cc1ccccc1)NC(=O)Cn1cnc2c(OCc3ccccc3)ncnc21	none (no result: HIV Env fusion, miR-122 sensor)
COc1ccc(-c2ccc(OC)c([C@H]3[C@H]4C=CC[C@@H](C)[C@@H]4C(=O)N3Cc3ccccc3)c2)cc1	none
CC(=O)c1ccc(NC(=O)Nc2ccc(Br)cc2C)cc1	Ecoli rRNA inh -19 (no result: Cneo AK release, miR-122 sensor)
C[C@H]1CN([C@@H](C)CO)C(=O)Cc2cc(NC(=O)CCN3CCOCC3)ccc2O[C@H]1CN(C)S(=O)(=O)c1cccs1	none
